A short description of data set [1]: Hyperprolactinemia in patients referred to a tertiary care hospital. The data set is classed as in vivo, human. The following applies: for drug-induced hyperprolactinemia with prolactin levels less than 100 ng/ml: number of cases / drug-induced hyperprolactinemia with prolactin levels greater than 100 ng/ml: number of cases: 11 drug-induced cases among 58.
Data set [2] in a line: Etiological profile of hyperprolactinemia, Endocrine OPD. The class given is in vivo, human. The conditions noted are these: 50 subjects with hyperprolactinemia; use of drugs 56% of etiologies; Domperidone with and without PPI.
Data set [3] is classed as in vivo, human.
Another data set is described as follows: Case: hypomagnesemia. The data set is classed as in vivo, human. The conditions noted are these: single child, Tab. MgO 200mg TID.
The nature of data set [4]: Case: Chiari Frommel syndrome treated with bromocriptine. The class given is in vivo, human. The following applies: single patient, 2.5mg for one month.
A short description of data set [5]: Giant prolactinoma case series, response to cabergoline. The conditions noted are these: follow-up MRI in 17 patients. The data set is classed as in vivo, human. An outline of the steps:
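Patients with giant prolactinoma all received cabergoline, dose range 0.5-7 mg/week, over a mean follow-up of 11.78 ± 14.89 months. Tumour shrinkage was judged against the baseline maximum tumour dimension on follow-up MRI, which was available for 17 patients.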

Data set [6] in a line: Case: ACTH and prolactin co-secreting pituitary adenoma treated with cabergoline. The class given is in vivo, human. The following applies: single patient.
Data set [7] in a line: Case: cabozantinib for metastatic MTC. The class given is in vivo, human. The following applies: single patient.
For data set [8] the following is noted: ref not given, cited from earlier work.
Data set [9] is described as follows: Case: diazoxide in Prader-Willi Syndrome. The class given is in vivo, human. The conditions noted are these: child with PWS.
Data set [10] is classed as in vivo, human. An outline of the steps:
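Observational study of 167 diabetic outpatients seen January–June 2023. All had HbA1c, FPG and PPG uncontrolled on two or three oral hypoglycaemic agents and were unwilling to start insulin. Imeglimin was added as the third or fourth agent, and FPG, PPG, HbA1c and adverse effects were recorded afterwards.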
The source holds these as a separate data set.

Data set [11] is classed as in vivo, human. The following applies: orlistat 120 mg thrice daily, mean [SD].
A short description of data set [12]: Orlistat vs orlistat + resveratrol in overweight/obese subjects, 12 weeks. The class given is in vivo, human.
Data set [13] can be described thus: Semaglutide in type 2 diabetes, cross sectional study. The class given is in vivo, human. The following applies: Likert 5-point scale.
Data set [14] is described as follows: Case: nivolumab induced endocrine dysfunction. The class given is in vivo, human. The following applies: single patient, 240 mg fortnightly, after 10 cycles.
The nature of data set [15]: Case series: immune check point inhibitor induced endocrine dysfunction. The data set is classed as in vivo, human. The conditions noted are these: series of ten patients with IRAE.
The nature of data set [16]: Case: growth hormone therapy in short stature with Crohn's disease. The class given is in vivo, human. The conditions noted are these: single patient.
[17] abbreviates: fulminant hepatic failure, fatal.
Where [18] appears, read: last Ketoconazole dose the night before surgery, isoflurane anaesthesia.
The mark [19] stands for this setting: single patient on Ketoconazole 1200 mg/day and spironolactone 200 mg/day.

In the case of `O=c1[nH]c2ccccc2n1CCCN1CCC(n2c(=O)[nH]c3cc(Cl)ccc32)CC1` [Domperidone], the “drug-induced hyperprolactinemia with prolactin levels less than 100 ng/ml: number of cases” value in [1] amounted to 3 cases. For the same compound, in data set [2], the “Among the drugs causing hyperprolactinemia: share of cases” value turned out to be 53.57%.
For `CC(=O)N1CCN(c2ccc(OCC3COC(Cn4ccnc4)(c4ccc(Cl)cc4Cl)O3)cc2)CC1` (centres unmarked) [Ketoconazole], in data set [3] (setting [17]), the “ALT, 5th post operative day” value is 5053 U/L; the “AST, 5th post operative day” value was 7844 L⁻¹; the “GGT, 5th post operative day” value is reported as 207 U/L; the “INR, 5th post operative day” value was above 11. In data set [3] (setting [17]), the “PT, 5th post operative day” value was above 120 s and the “aPTT, 5th post operative day” value was above 180 s. Also, in data set [3] (setting [18]), the “ALT, 4th post operative day” value is recorded as 433 U/L; the “AST, 4th post operative day” value is reported as 370 U/L; the “GGT, 4th post operative day” value turned out to be 233 U/L. Besides, in data set [3] (setting [19]), the “ALT before the surgery” value was found to be 30 IU/ml and the “AST before the surgery” value was found to be 27 IU/ml.
`[O]=[Mg]` [MgO]: the calcium on treatment in the data set “Case: hypomagnesemia” was determined as 9.2 mg/dL. The “Serum Magnesium on treatment” value in “Case: hypomagnesemia” (at presentation 0.4mg/dl) was 1.2 mg/dL.
Consider `Cc1cc2c(s1)Nc1ccccc1N=C2N1CCN(C)CC1` [Olanzapine], for which the “Among the drugs causing hyperprolactinemia: share of cases” value in [2] was determined as 3.57%.
For the compound `Cc1nc2n(c(=O)c1CCN1CCC(c3noc4cc(F)ccc34)CC1)CCCC2` [Risperidone], in data set [1], the “drug-induced hyperprolactinemia with prolactin levels greater than 100 ng/ml: number of cases” value is 1 cases and the “drug-induced hyperprolactinemia with prolactin levels less than 100 ng/ml: number of cases” value is reported as 1 cases. Moreover, the “Among the drugs causing hyperprolactinemia: share of cases” value in data set [2] is 7.14%.
With `CN[C@H]1CC[C@@H](c2ccc(Cl)c(Cl)c2)c2ccccc21` [Sertraline], the “Among the drugs causing hyperprolactinemia: share of cases” value in data set [2] is recorded as 3.57%.
For `CC(C)C[C@H]1C(=O)N2CCC[C@H]2[C@]2(O)O[C@](NC(=O)[C@@H]3C=C4c5cccc6[nH]c(Br)c(c56)C[C@H]4N(C)C3)(C(C)C)C(=O)N12` [bromocriptine], the effect on galactorrhea result in [4] is “Milk secretion was slowed down”.
With `C=CCN1C[C@H](C(=O)N(CCCN(C)C)C(=O)NCC)C[C@@H]2c3cccc4[nH]cc(c34)C[C@H]21` [cabergoline], in data set [5] (2 patients), the “Tumor shrinkage <50%, share of patients” value is on record as 11.76% and the “disappearance of radiologically detectable tumor, share of patients” value is 11.76%. In [5] (13 patients), the “Tumor shrinkage of >50% from the baseline, share of patients” value was found to be 76.47%. The “outcome at increased dose” value in [6] (cabergoline 2mg/week) was “developed adrenal insufficiency”. Besides, the Follow up prolactin in [6] (on cabergoline 0.5mg/week, before dose increase) was 15737 miu/l. In [6] (post 3 days of cabergoline 0.5mg/week), this compound returned a Stimulated cortisol of 535 nmol/L. The compound also came in with an 8am cortisol in data set [6] (post 3 days of cabergoline 0.5mg/week, before 525nmol/l) of 132 nmol/L. Also, in data set [6] (post 3 days of cabergoline 0.5mg/week, before 20982miu/l), the Prolactin came out at 9215 miu/l.
As to `COc1cc2nccc(Oc3ccc(NC(=O)C4(C(=O)Nc5ccc(F)cc5)CC4)cc3)c2cc1OC` [cabozantinib], in [7], the “response of metastatic MTC” value was “good response” and the tolerability result is “stopped due to side effects”.
For `COc1cc(CNC(=O)CCCC/C=C/C(C)C)ccc1O` [capsaicin], the “pain control, capsaicin lotion compared with placebo” value in data set [8] (analysis on treatment intention, all pain measures) is reported as “insignificant improvement in pain control”. Moreover, the “pain relief, topical capsaicin cream […], multicenter controlled trial” value in [8] (initial results, vs placebo) is “more relief of the pain associated with diabetic neuropathy than placebo”. Moreover, in data set [8] (may lead to withdrawal from the study), the “tolerability, capsaicin […] cream” value is “local skin irritation, which is often mild and transient”. Besides, the “pain relief, capsaicin […] cream applied to the painful area” value in data set [8] (painful diabetic neuropathy) is on record as “significant pain relief”. Moreover, in data set [8], the “pain relief, topical capsaicin […] for four to six weeks” value is “either complete or significant relief”.
Regarding `CC1=NS(=O)(=O)c2cc(Cl)ccc2N1` [diazoxide], in data set [9] (3 mg/kg/d), the tolerability entry is “well tolerated”. In [9] (3 mg/kg/d in two divided doses, after 3 weeks), the effect on hyperphagia result is listed as “perceptible reduction in hyperphagia”.
As for `C[C@H]1N=C(N(C)C)N=C(N)N1` [imeglimin], the “most common adverse effect” value in data set [10] (n=167) is reported as “gastrointestinal issues”. Moreover, in data set [10] (n=167, add-on to two or three OHAs, baseline 9.1±1.8, p=0.004), the “HbA1c after imeglimin was added” value stood at 7.2±1.2. For the same compound, in [10] (n=167, add-on to two or three OHAs, baseline 176.61±45.75, p=0.013), the “FPG after imeglimin was added” value worked out at 108.05±24.79. Moreover, the “PPG after imeglimin was added” value in data set [10] (n=167, add-on to two or three OHAs, baseline 247.86±68.17, p=0.020) amounted to 156.49±38.53.
For the compound `CCN1CCC[C@H]1CNC(=O)c1cc(S(N)(=O)=O)ccc1OC` [levosulpiride], in data set [1], the “drug-induced hyperprolactinemia with prolactin levels greater than 100 ng/ml: number of cases” value is reported as 5 cases and the “drug-induced hyperprolactinemia with prolactin levels less than 100 ng/ml: number of cases” value came to 1 cases. The “prolactin levels in drug-induced hyperprolactinemia” value in [1] (statement of the conclusion) was above 100 ng/mL.
For `CCCCCCCCCCC[C@@H](C[C@@H]1OC(=O)[C@H]1CCCCCC)OC(=O)[C@H](CC(C)C)NC=O` [orlistat], in data set [11] (patients with diabetes), the “mean weight loss after 2 months, group 2” value is 6.3 [4.9] %; the “mean weight loss after 4 months, group 2” value is 8.7 [4.7] %; the “mean weight loss after 6 months, group 2” value was 12.9 [2.4] %. Besides, in data set [11] (patients without diabetes), the “mean weight loss after 2 months, group 1” value was 7.1 [6.1] %; the “mean weight loss after 4 months, group 1” value is 14.6 [12.9] %; the “mean weight loss after 6 months, group 1” value is 16.1 [6.7] %. Besides, in [11] (prediabetic patients), the “mean weight loss after 2 months, group 3” value is 6 [2.6] %; the “mean weight loss after 4 months, group 3” value was 15.5 [15.4] %; the “mean weight loss after 6 months, group 3” value is 15.8 [6.2] %. For the same compound, the “diarrhoea, number of patients” value in [12] is on record as 7 patients. In addition, in data set [12] (sub-group, p=0.045), the “weight loss, patients with diabetes with a BMI >=30” value was -1.04 kg. Moreover, the “weight loss, patients with diabetes with steatosis” value in [12] (sub-group, p=0.048) is listed as -0.44 kg. In [12] (thrice daily, 247 completers, mean body weight ~80 kg), the “weight loss compared to baseline” value is -2.92 kg.
For `CC[C@H](C)[C@H](NC(=O)[C@H](Cc1ccccc1)NC(=O)[C@H](CCC(=O)O)NC(=O)[C@H](CCCCNC(=O)COCCOCCNC(=O)COCCOCCNC(=O)CC[C@H](NC(=O)CCCCCCCCCCCCCCCCC(=O)O)C(=O)O)NC(=O)[C@H](C)NC(=O)[C@H](C)NC(=O)[C@H](CCC(N)=O)NC(=O)CNC(=O)[C@H](CCC(=O)O)NC(=O)[C@H](CC(C)C)NC(=O)[C@H](Cc1ccc(O)cc1)NC(=O)[C@H](CO)NC(=O)[C@H](CO)NC(=O)[C@@H](NC(=O)[C@H](CC(=O)O)NC(=O)[C@H](CO)NC(=O)[C@@H](NC(=O)[C@H](Cc1ccccc1)NC(=O)[C@@H](NC(=O)CNC(=O)[C@H](CCC(=O)O)NC(=O)C(C)(C)NC(=O)[C@@H](N)Cc1cnc[nH]1)[C@@H](C)O)[C@@H](C)O)C(C)C)C(=O)N[C@@H](C)C(=O)N[C@@H](Cc1c[nH]c2ccccc12)C(=O)N[C@@H](CC(C)C)C(=O)N[C@H](C(=O)N[C@@H](CCCNC(=N)N)C(=O)NCC(=O)N[C@@H](CCCNC(=N)N)C(=O)NCC(=O)O)C(C)C` [semaglutide], in [13], the “patients rating strongly agree or agree for adverse event: diarrhoea” value was 91.3%, the “patients rating strongly agree or agree for adverse event: loss of appetite” value stood at 87.4% and the “patients rating strongly agree or agree for adverse event: nausea” value worked out at 93.5%.
Take nivolumab: the “immune-related adverse events diagnosed” value in data set [14] is “checkpoint inhibitor induced diabetes mellitus (CPI-DM) and central adrenal insufficiency”. For the same compound, the “patients with isolated thyroid dysfunction on the drug” value in data set [15] is listed as “five”.
In the case of “rHGH: recombinant growth hormone injection”, in [16] (0.18mg/kg/week, 6 months), the catchup growth was 7 cm. Moreover, in data set [16] (0.3mg/kg/week, undiagnosed Crohn's disease), the “growth thereafter at higher doses” value was “height remained static”.

The record behind these values is PMC10870986 (Indian Journal of Endocrinology and Metabolism, 2023).
